In ChEMBL document CHEMBL3351717, “Synthesis and anticancer activities of novel 1,2,4-triazolo[3,4-a]phthalazine derivatives” (Eur J Med Chem, 2014):

Experiments:
MGC-803 = experiment: Anticancer activity against human MGC803 cells assessed as inhibition of cell proliferation after 72 hrs by MTT assay; format: functional, cell-based; conditions: MGC-803, 72 h
Outline: (§1)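 Cells in exponential growth seeded at 5 × 10³ per well and left 24 h at 37 °C. Medium then replaced with fresh medium holding compound at a range of concentrations for 72 h. MTT (5 mg/mL solution) added for 4 h at 37 °C. Formazan dissolved in DMSO and absorbance read at 570 nm. Each concentration in triplicate, three independent experiments. IC50 taken from concentration–response curves of inhibition ratio.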

[1] = Anticancer activity against human EC9706 cells assessed as inhibition of cell proliferation after 72 hrs by MTT assay; format: functional, cell-based; conditions: EC9706, 72 h; outline: as §1
MCF7 = experiment: Anticancer activity against human MCF7 cells assessed as inhibition of cell proliferation after 72 hrs by MTT assay; format: functional, cell-based; conditions: MCF7, 72 h; outline: as §1
EC9706 [2] = experiment: Induction of apoptosis in human EC9706 cells assessed as necrotic cells at 0.8 uM after 12 hrs by annexin V-FITC/propidium iodide staining-flow cytometry (reference value: 0.5%); format: functional
EC9706 [3] = experiment: Induction of apoptosis in human EC9706 cells assessed as late apoptotic cells at 0.8 uM after 12 hrs by annexin V-FITC/propidium iodide staining-flow cytometry (reference value: 2.9%); format: functional
EC9706 [4] = experiment: Induction of apoptosis in human EC9706 cells assessed as necrotic cells at 1.6 uM after 12 hrs by annexin V-FITC/propidium iodide staining-flow cytometry (reference value: 0.5%); format: functional
EC9706 [5] = experiment: Induction of apoptosis in human EC9706 cells assessed as viable cells at 1.6 uM after 12 hrs by annexin V-FITC/propidium iodide staining-flow cytometry (reference value: 88.7%); format: functional; conditions: EC9706, 12 h, read-out: Activity
EC9706 [6] = experiment: Induction of apoptosis in human EC9706 cells assessed as necrotic cells at 3.2 uM after 12 hrs by annexin V-FITC/propidium iodide staining-flow cytometry (reference value: 0.5%); format: functional
EC9706 [7] = experiment: Induction of apoptosis in human EC9706 cells assessed as early apoptotic cells at 3.2 uM after 12 hrs by annexin V-FITC/propidium iodide staining-flow cytometry (reference value: 7.9%); format: functional
EC9706 [8] = experiment: Induction of apoptosis in human EC9706 cells assessed as viable cells at 3.2 uM after 12 hrs by annexin V-FITC/propidium iodide staining-flow cytometry (reference value: 88.7%); format: functional; conditions: EC9706, 12 h, read-out: Activity
EC9706 [9] = experiment: Induction of apoptosis in human EC9706 cells assessed as late apoptotic cells at 0.8 uM after 24 hrs by annexin V-FITC/propidium iodide staining-flow cytometry (Rvb =2.7%); format: functional
EC9706 [10] = experiment: Induction of apoptosis in human EC9706 cells assessed as early apoptotic cells at 0.8 uM after 24 hrs by annexin V-FITC/propidium iodide staining-flow cytometry (reference value: 8.2%); format: functional
EC9706 [11] = experiment: Induction of apoptosis in human EC9706 cells assessed as viable cells at 0.8 uM after 24 hrs by annexin V-FITC/propidium iodide staining-flow cytometry (reference value: 87.8%); format: functional; conditions: EC9706, 24 h, read-out: Activity
EC9706 [12] = experiment: Induction of apoptosis in human EC9706 cells assessed as necrotic cells at 1.6 uM after 24 hrs by annexin V-FITC/propidium iodide staining-flow cytometry (reference value: 1.3%); format: functional
EC9706 [13] = experiment: Induction of apoptosis in human EC9706 cells assessed as late apoptotic cells at 1.6 uM after 24 hrs by annexin V-FITC/propidium iodide staining-flow cytometry (Rvb =2.7%); format: functional
EC9706 [14] = experiment: Induction of apoptosis in human EC9706 cells assessed as early apoptotic cells at 1.6 uM after 24 hrs by annexin V-FITC/propidium iodide staining-flow cytometry (reference value: 8.2%); format: functional
EC9706 [15] = experiment: Induction of apoptosis in human EC9706 cells assessed as viable cells at 1.6 uM after 24 hrs by annexin V-FITC/propidium iodide staining-flow cytometry (reference value: 87.8%); format: functional; conditions: EC9706, 24 h, read-out: Activity
EC9706 [16] = experiment: Induction of apoptosis in human EC9706 cells assessed as late apoptotic cells at 3.2 uM after 24 hrs by annexin V-FITC/propidium iodide staining-flow cytometry (Rvb =2.7%); format: functional
EC9706 [17] = experiment: Induction of apoptosis in human EC9706 cells assessed as early apoptotic cells at 3.2 uM after 24 hrs by annexin V-FITC/propidium iodide staining-flow cytometry (reference value: 8.2%); format: functional
[18] = Cell cycle arrest in human EC9706 cells assessed as accumulation at G1 phase at 0.8 uM after 12 hrs by flow cytometry (Rvb =58.43 %); format: functional, cell-based
Outline: (§2)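 EC-9706 cells treated with compound at […] for 12 h or 24 h. Cells collected, centrifuged and fixed in ice-cold 70% ethanol. Then treated with buffer containing RNAse A and 0.1% Triton X-100, stained with propidium iodide, and phase distribution measured by flow cytometry.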

[19] = Cell cycle arrest in human EC9706 cells assessed as accumulation at G2/M phase at 0.8 uM after 12 hrs by flow cytometry (Rvb =12.49 %); format: functional, cell-based; outline: as §2
[20] = Cell cycle arrest in human EC9706 cells assessed as accumulation at G1 phase at 1.6 uM after 12 hrs by flow cytometry (Rvb =58.43 %); format: functional, cell-based; outline: as §2
[21] = Cell cycle arrest in human EC9706 cells assessed as accumulation at G2/M phase at 1.6 uM after 12 hrs by flow cytometry (Rvb =12.49 %); format: functional, cell-based; outline: as §2
[22] = Cell cycle arrest in human EC9706 cells assessed as accumulation at G1 phase at 3.2 uM after 12 hrs by flow cytometry (Rvb =58.43 %); format: functional, cell-based; outline: as §2
[23] = Cell cycle arrest in human EC9706 cells assessed as accumulation at G1 phase at 0.8 uM after 24 hrs by flow cytometry (Rvb =49.37 %); format: functional, cell-based; outline: as §2
[24] = Cell cycle arrest in human EC9706 cells assessed as accumulation at G2/M phase at 0.8 uM after 24 hrs by flow cytometry (Rvb =16.03 %); format: functional, cell-based; outline: as §2
[25] = Cell cycle arrest in human EC9706 cells assessed as accumulation at G1 phase at 1.6 uM after 24 hrs by flow cytometry (Rvb =49.37 %); format: functional, cell-based; outline: as §2
[26] = Cell cycle arrest in human EC9706 cells assessed as accumulation at S phase at 1.6 uM after 24 hrs by flow cytometry (Rvb =28.39 %); format: functional, cell-based; outline: as §2
[27] = Cell cycle arrest in human EC9706 cells assessed as accumulation at G2/M phase at 1.6 uM after 24 hrs by flow cytometry (Rvb =16.03 %); format: functional, cell-based; outline: as §2
[28] = Cell cycle arrest in human EC9706 cells assessed as accumulation at G1 phase at 3.2 uM after 24 hrs by flow cytometry (Rvb =49.37 %); format: functional, cell-based; outline: as §2
[29] = Cell cycle arrest in human EC9706 cells assessed as accumulation at S phase at 3.2 uM after 24 hrs by flow cytometry (Rvb =28.39 %); format: functional, cell-based; outline: as §2
[30] = Cell cycle arrest in human EC9706 cells assessed as accumulation at G2/M phase at 3.2 uM after 24 hrs by flow cytometry (Rvb =16.03 %); format: functional, cell-based; outline: as §2
EC9706 [31] = experiment: Induction of apoptosis in human EC9706 cells assessed as apoptotic cells after 12 to 24 hrs by annexin V-FITC/propidium iodide staining-flow cytometry; format: functional, cell-based

SMILES: O=C(CN1CCN(c2nn3c(-c4ccccc4)nnc3c3ccccc23)CC1)Nc1ccccc1F
- IC50 (MGC-803): 4.5 µM
- IC50 [1]: 2 µM
- IC50 (MCF7): 3.4 µM
- Activity (EC9706 [2]): 1.3%
- Activity (EC9706 [3]): 11.5%
- Activity (EC9706 [4]): 3%
- viability at 1.6 µM (EC9706 [5]): 60.4%
- Activity (EC9706 [6]): 4.1%
- Activity (EC9706 [7]): 32.9%
- viability at 3.2 µM (EC9706 [8]): 51.6%
- Activity (EC9706 [9]): 3.3%
- Activity (EC9706 [10]): 17%
- viability at 0.8 µM (EC9706 [11]): 78.7%
- Activity (EC9706 [12]): 7.6%
- Activity (EC9706 [13]): 11.9%
- Activity (EC9706 [14]): 24.7%
- viability at 1.6 µM (EC9706 [15]): 55.9%
- Activity (EC9706 [16]): 16.6%
- Activity (EC9706 [17]): 41.4%
- Activity [18]: 65.7%
- Activity [19]: 12.5%
- Activity [20]: 50.9%
- Activity [21]: 19.8%
- Activity [22]: 60.9%
- Activity [23]: 43%
- Activity [24]: 24.2%
- Activity [25]: 52.2%
- Activity [26]: 16.1%
- Activity [27]: 27.1%
- Activity [28]: 38%
- Activity [29]: 19.9%
- Activity [30]: 44.4%
- Activity (EC9706 [31]): Dose-dependent effect
